Experimental data: ChEMBL document CHEMBL1124925, “Anticandidal properties of N3-(4-methoxyfumaroyl)-L-2,3-diaminopropanoic acid oligopeptides” (1990)
Converted amounts (≈) assume the structure as drawn. Non-standard residues stand in square brackets, D forms with d. Residues, ends and D or L forms follow the SMILES beside them. *: point of attachment. Fumaryl(OMe) = COC(=O)/C=C/C(=O)*; Dap = NC[C@H](N)C(=O)O

Key:
[1] = tested on: Candida albicans; test: In vitro antifungal activity against 16 clinical strains of Candida albicans.; type: functional
How it was run: (§1)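 MIC by serial dilution in liquid YNB medium containing sodium glutamate, inoculated at 10^4 cells/mL; growth read turbidimetrically at 660 nm after 24 h at 30 °C. Strains were 16 fresh clinical isolates collected at the Medical Academy of Gdansk plus standard strain ATCC 26278.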

[2] = tested on: Saccharomyces cerevisiae; test: In vitro antifungal activity against Saccharomyces cerevisiae ATCC 9763.; type: functional
[3] = tested on: Candida albicans; test: In vitro antifungal activity against Candida albicans ATCC 26278.; type: functional; how it was run: as §1
[4] = tested on: Candida epidermidis; test: In vitro antifungal activity against Candida epidermidis OBS 6023.
[5] = tested on: Candida albicans; test: Tested for its intracellular cleavage rate in Candida albicans ATCC 26278.; type: functional
How it was run: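 Cell-free extract came from cells grown overnight on Sabouraud medium at 30 °C with vigorous shaking. Cells were washed and extracted in 0.05 M phosphate buffer, pH 6.5; protein was measured by Lowry (Layne modification). Peptides at 200 μM in 0.005 M phosphate buffer were incubated with extract at 30 °C for 30 min. Samples were taken every 10 min and released amino acid was measured by Cd-ninhydrin.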

[6] = tested on: Candida albicans; test: Tested for its rate of transport in Candida albicans ATCC 26278.; type: functional
[7] = tested on: Saccharomyces cerevisiae; test: Tested in vitro for antifungal activity against Saccharomyces cerevisiae ATCC 9763.; type: functional
[8] = tested on: Saccharomyces cerevisiae; test: In vitro for antifungal activity against Saccharomyces cerevisiae ATCC 9763.; type: functional
[9] = tested on: Candida epidermidis; test: In vitro antifungal activity against Candida epidermidis OBS 6023.; remark: listed apart in the source

Row | SMILES | MIC [1] [µg/mL] | MIC [2] [µg/mL] | MIC [3] [µg/mL] | MIC [4] [µg/mL] | MIC [7] [µg/mL] | MIC [8] [µg/mL] | MIC [9] [µg/mL] | Cleavage rate [5] [nM/min/mg] | Transport rate [6] [nM/min/mg]
1 | COC(=O)/C=C/C(=O)NC[C@H](NC(=O)[C@@H](N)CCSC)C(=O)N[C@@H](CCSC)C(=O)O | 0.15 (≈ 0.313 µM) | 50 (≈ 104 µM) | 0.3 (≈ 0.627 µM) | 110 (≈ 230 µM) | – | – | – | 4.8 | –
2 | COC(=O)/C=C/C(=O)NC[C@H](NC(=O)[C@H](N)CCSC)C(=O)N[C@H](CCSC)C(=O)O | – | – | – | – | – | – | – | – | 2
3 | COC(=O)/C=C/C(=O)NC[C@H](NC(=O)[C@H](CCSC)NC(=O)[C@@H](N)CCSC)C(=O)O | 0.1 (≈ 0.209 µM) | – | 0.25 (≈ 0.522 µM) | 125 (≈ 261 µM) | 37.5 (≈ 78.4 µM) | – | – | 4.9 | –
4 | CCC[C@H](NC(=O)[C@@H](N)CCCCN)C(=O)N[C@@H](CNC(=O)/C=C/C(=O)OC)C(=O)O | 0.01 (≈ 0.0225 µM) | – | 0.025 (≈ 0.0564 µM) | 125 (≈ 282 µM) | – | – | – | 51 | –
5 | COC(=O)/C=C/C(=O)NC[C@H](N)C(=O)N[C@@H](CCSC)C(=O)N[C@@H](C)C(=O)O | 0.1 (≈ 0.239 µM) | 15 (≈ 35.8 µM) | 0.25 (≈ 0.597 µM) | 50 (≈ 119 µM) | – | – | – | 4.9 | –
6 | COC(=O)/C=C/C(=O)NC[C@H](NC(=O)[C@@H](CCSC)NC(=O)[C@@H](CCSC)NC(=O)[C@@H](N)CNC(=O)/C=C/C(=O)OC)C(=O)O | – | – | – | – | – | – | – | – | 1.2
7 | CCC[C@H](NC(=O)[C@@H](N)CCSC)C(=O)N[C@@H](CNC(=O)/C=C/C(=O)OC)C(=O)O | 0.05 (≈ 0.112 µM) | 7.5 (≈ 16.8 µM) | 0.125 (≈ 0.28 µM) | 130 (≈ 291 µM) | – | – | – | 17.3 | –
8 | COC(=O)/C=C/C(=O)NC[C@H](NC(=O)[C@H](C)N)C(=O)N[C@@H](C)C(=O)O | 0.25 (≈ 0.698 µM) | 37.5 (≈ 105 µM) | 0.75 (≈ 2.09 µM) | 80 (≈ 223 µM) | – | – | – | 5.4 | 0.9
9 | COC(=O)/C=C/C(=O)NC[C@H](NC(=O)[C@H](CNC(=O)/C=C/C(=O)OC)NC(=O)[C@@H](N)CCSC)C(=O)O | 0.25 (≈ 0.458 µM) | 150 (≈ 275 µM) | 0.75 (≈ 1.37 µM) | 125 (≈ 229 µM) | – | – | – | 10 | –
10 | COC(=O)/C=C/C(=O)NCC(N)C(=O)N[C@@H](CCSC)C(=O)N[C@@H](CNC(=O)/C=C/C(=O)OC)C(=O)O (some centres undefined) | 0.25 (≈ 0.458 µM) | 150 (≈ 275 µM) | 0.75 (≈ 1.37 µM) | 75 (≈ 137 µM) | – | – | – | 3 | 1.4

Continued by falling MIC [1], values first:

Row | MIC [1] [µg/mL] | MIC [2] [µg/mL] | MIC [3] [µg/mL] | MIC [4] [µg/mL] | MIC [7] [µg/mL] | MIC [8] [µg/mL] | MIC [9] [µg/mL] | SMILES | Cleavage rate [5] [nM/min/mg] | Transport rate [6] [nM/min/mg]
11 | 0.25 (≈ 0.369 µM) | 75 (≈ 111 µM) | 0.25 (≈ 0.369 µM) | 75 (≈ 111 µM) | – | – | – | COC(=O)/C=C/C(=O)NC[C@H](NC(=O)[C@H](CCSC)NC(=O)[C@H](CCSC)NC(=O)[C@@H](N)CNC(=O)/C=C/C(=O)OC)C(=O)O | 5.8 | –
12 | 0.25 (≈ 0.597 µM) | 7.5 (≈ 17.9 µM) | 0.75 (≈ 1.79 µM) | 125 (≈ 299 µM) | – | – | – | COC(=O)/C=C/C(=O)NC[C@H](NC(=O)[C@H](C)NC(=O)[C@@H](N)CCSC)C(=O)O | 15.2 | –
13 | 0.25 (≈ 0.337 µM) | 37.5 (≈ 50.6 µM) | 0.5 (≈ 0.675 µM) | – | – | – | 75 (≈ 101 µM) | COC(=O)/C=C/C(=O)NC[C@H](NC(=O)[C@H](CCSC)NC(=O)[C@H](CCSC)NC(=O)[C@H](CCSC)NC(=O)[C@@H](N)CCSC)C(=O)O (H-MMMM[Dap](Fumaryl(OMe))-OH) | 18.6 | –
14 | 0.25 (≈ 0.41 µM) | 100 (≈ 164 µM) | 0.75 (≈ 1.23 µM) | 75 (≈ 123 µM) | – | – | – | COC(=O)/C=C/C(=O)NC[C@H](NC(=O)[C@H](CCSC)NC(=O)[C@H](CCSC)NC(=O)[C@@H](N)CCSC)C(=O)O (H-MMM[Dap](Fumaryl(OMe))-OH) | 23.7 | –
15 | 0.01 (≈ 0.0241 µM) | – | 0.05 (≈ 0.121 µM) | 125 (≈ 302 µM) | – | 50 (≈ 121 µM) | – | CCC[C@H](NC(=O)[C@H](CNC(=O)/C=C/C(=O)OC)NC(=O)[C@@H](N)CCC)C(=O)O | 8.9 | 2.9
